Assay results as given in ChEMBL document CHEMBL3102784, “Salicylanilide diethyl phosphates: synthesis, antimicrobial activity and cytotoxicity” (Bioorg Med Chem, 2014).
Converted amounts (≈) assume the structure as drawn. The source made the active and inactive calls. The calls are words filed in the database; no cut-off is given here.

How the values were obtained:
[1] = system: Candida albicans; assay: Antifungal activity against Candida albicans ATCC 44859 after 24 hrs by broth microdilution method; assay type: functional; settings: ATCC 44859, 24 h
Summary of the method: (§1)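 Broth microdilution in RPMI 1640 with glutamine, fluconazole as reference. For yeasts, MIC is ≥80% growth reduction (IC80) versus control. For filamentous fungi, the value is expressed as IC50. Readings at 24 and 48 h.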

[2] = system: Mycobacterium kansasii; assay: Antimycobacterial activity against Mycobacterium kansasii My 235/80 after 7 days; assay type: functional; settings: My 235/80, 168 h
Summary of the method: (§2)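 Micromethod MIC in Šula's semisynthetic medium at 37 °C. Compounds added in DMSO at 1000 down to 0.032 µmol/L. Isoniazid standard in sterile water at 0.5–250 µmol/L. Inocula: H37Rv 10^3, M. avium 10^5, M. kansasii 10^4. Read at 14 and 21 d, plus 7 d for M. kansasii.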

[3] = system: Mycobacterium avium; assay: Antimycobacterial activity against isoniazid, rifampicin, ethambutol and ofloxacin-resistant Mycobacterium avium My 330/88 after 14 days; assay type: functional; settings: My 330/88, 336 h; summary of the method: as §2
[4] = system: Mycobacterium kansasii; assay: Antimycobacterial activity against Mycobacterium kansasii My 235/80 after 21 days; assay type: functional; settings: My 235/80, 504 h; summary of the method: as §2
[5] = system: Aspergillus fumigatus; assay: Antifungal activity against Aspergillus fumigatus 231 after 48 hrs by broth microdilution method; assay type: functional; settings: Aspergillus fumigatus, 231, 48 h; summary of the method: as §1
[6] = system: Trichophyton mentagrophytes; assay: Antifungal activity against Trichophyton mentagrophytes 445 after 120 hrs by broth microdilution method; assay type: functional; settings: Trichophyton mentagrophytes, 445, 120 h
Summary of the method: (§3)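 Filamentous dermatophyte tested by broth microdilution in RPMI 1640 with glutamine, fluconazole as reference. Value expressed as IC50 relative to growth control. Read at 72 and 120 h.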

[7] = system: Staphylococcus aureus; assay: Antibacterial activity against methicillin-resistant Staphylococcus aureus H 5996/08 after 24 hrs by broth microdilution method; assay type: functional; settings: H 5996/08, 24 h
Summary of the method: (§4)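 Broth microdilution in Mueller–Hinton broth, compounds dissolved in DMSO, tested over a dilution series from 500 downward. MIC taken as ≥95% growth reduction (IC95) versus drug-free control. Benzylpenicillin comparator. Readings at 24 and 48 h.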

[8] = system: Staphylococcus aureus; assay: Antibacterial activity against methicillin-resistant Staphylococcus aureus H 5996/08 after 48 hrs by broth microdilution method; assay type: functional; settings: H 5996/08, 48 h; summary of the method: as §4
[9] = system: Staphylococcus epidermidis; assay: Antibacterial activity against Staphylococcus epidermidis H 6966/08 after 48 hrs by broth microdilution method; assay type: functional; settings: H 6966/08, 48 h; summary of the method: as §4
[10] = system: Staphylococcus epidermidis; assay: Antibacterial activity against Staphylococcus epidermidis H 6966/08 after 24 hrs by broth microdilution method; assay type: functional; settings: H 6966/08, 24 h; summary of the method: as §4
[11] = system: Klebsiella pneumoniae; assay: Antibacterial activity against Klebsiella pneumoniae D 11750/08 at 500 micromol/L after 24 to 48 hrs by broth microdilution method; assay type: functional, organism-based; summary of the method: as §4
[12] = system: Aspergillus fumigatus; assay: Antifungal activity against Aspergillus fumigatus 231 after 24 hrs by broth microdilution method; assay type: functional; settings: Aspergillus fumigatus, 231, 24 h; summary of the method: as §1
[13] = system: Pichia kudriavzevii; assay: Antifungal activity against Candida krusei E28 after 48 hrs by broth microdilution method; assay type: functional; settings: E28, 48 h; summary of the method: as §1
[14] = system: Trichophyton mentagrophytes; assay: Antifungal activity against Trichophyton mentagrophytes 445 after 72 hrs by broth microdilution method; assay type: functional; settings: Trichophyton mentagrophytes, 445, 72 h; summary of the method: as §3
[15] = system: Mycobacterium kansasii; assay: Antimycobacterial activity against Mycobacterium kansasii 6509/96 after 14 days; assay type: functional; settings: 6509/96, 336 h; summary of the method: as §2
[16] = system: Candida albicans; assay: Antifungal activity against Candida albicans ATCC 44859 after 48 hrs by broth microdilution method; assay type: functional; settings: ATCC 44859, 48 h; summary of the method: as §1
[17] = system: Staphylococcus aureus; assay: Antibacterial activity against Staphylococcus aureus CCM 4516/08 after 24 hrs by broth microdilution method; assay type: functional; settings: CCM 4516/08, 24 h; summary of the method: as §4
[18] = system: Mycobacterium tuberculosis; assay: Antimycobacterial activity against Mycobacterium tuberculosis H37Rv My 331/88 after 14 days; assay type: functional; settings: H37Rv My 331/88, 336 h; summary of the method: as §2
[19] = system: Mycobacterium avium; assay: Antimycobacterial activity against isoniazid, rifampicin, ethambutol and ofloxacin-resistant Mycobacterium avium My 330/88 after 21 days; assay type: functional; settings: My 330/88, 504 h; summary of the method: as §2
[20] = system: Enterococcus sp.; assay: Antibacterial activity against Enterococcus sp. J 14365/08 at 500 micromol/L after 24 to 48 hrs by broth microdilution method; assay type: functional, organism-based; summary of the method: as §4
[21] = system: Candida tropicalis; assay: Antifungal activity against Candida tropicalis 156 at 500 micromol/L after 24 to 48 hrs by broth microdilution method; assay type: functional, organism-based; summary of the method: as §1
[22] = system: Mycobacterium kansasii; assay: Antimycobacterial activity against Mycobacterium kansasii 6509/96 after 21 days; assay type: functional; settings: 6509/96, 504 h; summary of the method: as §2
[23] = system: Mycobacterium kansasii; assay: Antimycobacterial activity against Mycobacterium kansasii My 235/80 after 14 days; assay type: functional; settings: My 235/80, 336 h; summary of the method: as §2
[24] = system: Mycobacterium tuberculosis; assay: Antimycobacterial activity against Mycobacterium tuberculosis H37Rv My 331/88 after 21 days; assay type: functional; settings: H37Rv My 331/88, 504 h; summary of the method: as §2
[25] = system: Mycobacterium kansasii; assay: Antimycobacterial activity against Mycobacterium kansasii 6509/96 after 7 days; assay type: functional; settings: 6509/96, 168 h; summary of the method: as §2
[26] = system: Lichtheimia corymbifera; assay: Antifungal activity against Absidia corymbifera 272 after 48 hrs by broth microdilution method; assay type: functional; settings: Lichtheimia corymbifera, 272, 48 h; summary of the method: as §1
[27] = system: Klebsiella pneumoniae; assay: Antibacterial activity against ESBL-positive Klebsiella pneumoniae J 14368/08 at 500 micromol/L after 24 to 48 hrs by broth microdilution method; assay type: functional, organism-based; summary of the method: as §4
[28] = system: Lichtheimia corymbifera; assay: Antifungal activity against Absidia corymbifera 272 after 24 hrs by broth microdilution method; assay type: functional; settings: Lichtheimia corymbifera, 272, 24 h; summary of the method: as §1
[29] = system: Trichosporon asahii; assay: Antifungal activity against Trichosporon asahii 1188 after 24 hrs by broth microdilution method; assay type: functional; settings: Trichosporon asahii, 1188, 24 h; summary of the method: as §1
[30] = system: Staphylococcus aureus; assay: Antibacterial activity against Staphylococcus aureus CCM 4516/08 after 48 hrs by broth microdilution method; assay type: functional; settings: CCM 4516/08, 48 h; summary of the method: as §4
[31] = system: Nakaseomyces glabratus; assay: Antifungal activity against Candida glabrata 20/I at 500 micromol/L after 24 to 48 hrs by broth microdilution method; assay type: functional, organism-based; summary of the method: as §1
[32] = system: Pichia kudriavzevii; assay: Antifungal activity against Candida krusei E28 after 24 hrs by broth microdilution method; assay type: functional; settings: E28, 24 h; summary of the method: as §1
[33] = system: Pseudomonas aeruginosa; assay: Antibacterial activity against Pseudomonas aeruginosa CCM 1961 at 500 micromol/L after 24 to 48 hrs by broth microdilution method; assay type: functional, organism-based; summary of the method: as §4
[34] = system: Trichosporon asahii; assay: Antifungal activity against Trichosporon asahii 1188 after 48 hrs by broth microdilution method; assay type: functional; settings: Trichosporon asahii, 1188, 48 h; summary of the method: as §1
[35] = system: Escherichia coli; assay: Antibacterial activity against Escherichia coli CCM 4517 at 500 micromol/L after 24 to 48 hrs by broth microdilution method; assay type: functional, organism-based; summary of the method: as §4
[36] = system: HepG2; assay: Cytotoxicity against human HepG2 cells after 24 hrs by CellTiter assay; assay type: cell-based; settings: HepG2, 24 h
Summary of the method: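 HepG2 cells (passage 27–33) in MEM with 10% FBS, L-glutamine and NEAA, seeded at 1×10^4 per well. Treated next day with compounds at 0.1–100 µM (or 0.1–25 µmol/L), triplicates, <1% DMSO, for 24 h at 37 °C, 5% CO2. MTS reagent added for 2 h, absorbance read at 490 nm. IC50 taken against untreated (100%) and 10% DMSO (0%) controls.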

In the case of CCOP(=O)(OCC)Oc1ccc(Cl)cc1C(=O)Nc1cccc(F)c1, the MIC80 [1] is reported as over 500 µM, the MIC [2] is reported as 16 µM (≈ 6.43 µg/mL) and the MIC [3] is reported as 32 µM (≈ 12.9 µg/mL). For the same compound, the MIC [4] was 32 µM (≈ 12.9 µg/mL), the MIC50 [5] was over 500 µM and the MIC50 [6] was 62.5 µM (≈ 25.1 µg/mL). The MIC95 [7] was 500 µM (≈ 201 µg/mL), the MIC95 [8] was over 500 µM and the MIC95 [9] was 500 µM (≈ 201 µg/mL). For the same compound, the MIC95 [10] was 250 µM (≈ 100 µg/mL), the Activity [11] was “inactive” and the MIC50 [12] was over 500 µM. The MIC80 [13] was over 500 µM, the MIC50 [14] was 62.5 µM (≈ 25.1 µg/mL) and the MIC [15] was 32 µM (≈ 12.9 µg/mL). The MIC80 [16] was over 500 µM, the MIC95 [17] was 125 µM (≈ 50.2 µg/mL) and the MIC [18] was 8 µM (≈ 3.21 µg/mL). The MIC [19] was 32 µM (≈ 12.9 µg/mL), the Activity [20] was “inactive” and the Activity [21] was “inactive”. The MIC [22] was 32 µM (≈ 12.9 µg/mL), the MIC [23] was 32 µM (≈ 12.9 µg/mL) and the MIC [24] was 8 µM (≈ 3.21 µg/mL). For the same compound, the MIC [25] was 16 µM (≈ 6.43 µg/mL), the MIC50 [26] was over 500 µM and the Activity [27] was “inactive”. For the same compound, the MIC50 [28] was over 500 µM, the MIC80 [29] was over 500 µM and the MIC95 [30] was 500 µM (≈ 201 µg/mL). The Activity [31] was “inactive”, the MIC80 [32] was over 500 µM and the Activity [33] was “inactive”. For the same compound, the MIC80 [34] was over 500 µM, the Activity [35] was “inactive” and the IC50 [36] was 17.2 µM.
